From ChEMBL document CHEMBL1671797, “Lipophilic derivatives of leu-enkephalinamide: in vitro permeability, stability and in vivo nasal delivery” (Bioorg Med Chem, 2011) come the findings set out here.

A short description of data set [1]: Stability of the compound in human Caco2 cell homogenate assessed as half life by LC-MS/MS analysis. It counts as ADME, Colon. Particulars: Caco-2 cell homogenate. In outline:
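Confluent Caco-2 cells (21–28 days) rinsed, sonicated, spun 2000 rpm 5 min; supernatant adjusted to 0.5 mg/mL protein. Homogenate mixed 1:1 with 200 µM compound in HBSS/HEPES. Sampled at 5–120 min, quenched with TFA-acidified water (pH 1–2). Endomorphin-1 run as enzyme-activity control. t1/2 by one-phase decay fit; 4 wells, ≥3 independent experiments.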

Data set [2] can be described thus: Apparent permeability across human Caco2 cells by LC-MS/MS analysis. The class given is ADME, cell-based. The note with it: Caco-2. In outline: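 Caco-2 cells (passage 25–35, DMEM with 10% FBS, 1% NEAA) grown 21–28 days on 0.4 µm polycarbonate Transwell inserts; TEER 2.5–5 kΩ/cm2 before use. Rinsed with EDTA/DPBS then HBSS/25 mM HEPES pH 7.4, equilibrated 30 min at 37 °C. 200 µM apical dose; basolateral sampling at 30, 90, 120, 150 min. Papp from steady-state flux; 4 wells/experiment, ≥3 experiments; 14C mannitol control.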

A short description of data set [3]: Drug level in Sprague-Dawley rat brain at 1 mg/kg, intranasal after 10 mins by LC-MS/MS analysis. Further details: dose 1 mg/kg. Particulars: inhaled or intranasal, read-out: Drug uptake. It counts as ADME, organism-based. In outline: (§1)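 Male Sprague–Dawley rats (450–530 g, n = 4; 2 PBS controls) under xylazine/tiletamine–zolazepam anaesthesia. Dose given as 50 µL suspension in PBS pH 7.4 through a tube inserted 15 mm into the nasal cavity. CO2 euthanasia at 10 min. Tissues and blood homogenised or diluted in cold PBS, sonicated, acetonitrile-precipitated. Quantified against standards made in brain-homogenate matrix.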

Data set [4] relates to Plasma. As to the kind of experiment: Stability of the compound in human plasma assessed as degradation by HPLC analysis. The class given is ADME, cell-free. In outline: (§2)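 Compound at 1 mg/mL in PBS mixed 1:1 with human plasma from healthy volunteers at 37 °C. Aliquots taken at set times, put on ice, proteins precipitated with acetonitrile, spun 10,000 rpm 10 min. Supernatant run on C18 RP-HPLC (water/acetonitrile/TFA gradient), detection at 214 nm. Percent of initial peptide remaining plotted against time.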

Data set [5] in a line: Stability of the compound in human plasma assessed as half life by HPLC analysis. The class given is ADME, cell-free. The procedure, abridged: as §2
Data set [6] is described as follows: Drug level in Sprague-Dawley rat blood at 1 mg/kg, intranasal after 10 mins by LC-MS/MS analysis. It counts as ADME, organism-based. Particulars: whole blood, inhaled or intranasal. Further details: dose 1 mg/kg. In outline:
as §1

A short description of data set [7]: Drug level in Sprague-Dawley rat olfactory bulb at 1 mg/kg, intranasal after 10 mins by LC-MS/MS analysis. The class given is ADME, organism-based. Further details: dose 1 mg/kg. The note with it: inhaled or intranasal, read-out: Drug uptake. The procedure, abridged:
as §1

In data set [8] the test system is Plasma. The data set can be described thus: Stability of the compound in human plasma by HPLC analysis. It counts as ADME, cell-free. The procedure, abridged: as §2

SMILES strings stand for the structures. Non-standard residues stand in square brackets, D forms with d. Residues, ends and D or L forms follow the SMILES beside them. Gly(decyl) = CCCCCCCCCC[C@H](N)C(=O)O; Aoc(2) = CCCCCC[C@H](N)C(=O)O

As for `CCCCCC[C@H](NC(=O)[C@H](CC(C)C)NC(=O)[C@H](Cc1ccccc1)NC(=O)CNC(=O)CNC(=O)[C@H](Cc1ccc(O)cc1)NC(C)=O)C(N)=O` (Ac-YGGFL[Aoc(2)]-NH2), the half-life in data set [1] was determined as 13.8 min. Further, the Papp in data set [2] is 0.763 ×10⁻⁶ cm/s.

In the case of `CC(C)C[C@H](NC(=O)[C@H](Cc1ccccc1)NC(=O)CNC(=O)CNC(=O)[C@@H](N)Cc1ccc(O)cc1)C(=O)O` [ENKEPHALIN], the apparent permeability coefficient (Papp) in data set [2] was determined as 0.31 ×10⁻⁶ cm/s.

`CCCCCCCCCC[C@H](N)C(=O)N[C@@H](Cc1ccc(O)cc1)C(=O)NCC(=O)NCC(=O)N[C@@H](Cc1ccccc1)C(=O)N[C@@H](CC(C)C)C(N)=O` (H-[Gly(decyl)]YGGFL-NH2): the half-life in data set [1] came to 14.7 min. In data set [2], the Papp came out at 2.43 ×10⁻⁶ cm/s.

In the case of `CCCCCC[C@H](N)C(=O)N[C@@H](Cc1ccc(O)cc1)C(=O)NCC(=O)NCC(=O)N[C@@H](Cc1ccccc1)C(=O)N[C@@H](CC(C)C)C(N)=O`, the concentration at 10 min in data set [3] amounted to 13.5 nM; in data set [6], 6.53 nM; in data set [7], 59 nM. In addition, the half-life in data set [1] worked out at 31.7 min; in data set [5], 8.9 min. Further, the apparent permeability (Papp) in data set [2] was determined as 2.51 ×10⁻⁶ cm/s. The Stability entry in data set [4] is listed as “Unstable”.

In the case of `CCCCCCCCCC[C@H](NC(=O)[C@H](CC(C)C)NC(=O)[C@H](Cc1ccccc1)NC(=O)CNC(=O)CNC(=O)[C@@H](N)Cc1ccc(O)cc1)C(N)=O` (H-YGGFL[Gly(decyl)]-NH2), the half-life in data set [1] turned out to be 16.4 min.

Turning to `CCCCCC[C@H](NC(C)=O)C(=O)N[C@@H](Cc1ccc(O)cc1)C(=O)NCC(=O)NCC(=O)N[C@@H](Cc1ccccc1)C(=O)N[C@@H](CC(C)C)C(N)=O` (Ac-[Aoc(2)]YGGFL-NH2), the half-life in data set [1] was 83 min. Also, in data set [2], the Papp was 1.06 ×10⁻⁶ cm/s.

In the case of `CCCCCCCCCC[C@H](NC(=O)[C@H](CC(C)C)NC(=O)[C@H](Cc1ccccc1)NC(=O)CNC(=O)CNC(=O)[C@H](Cc1ccc(O)cc1)NC(C)=O)C(N)=O` (Ac-YGGFL[Gly(decyl)]-NH2), the half-life in data set [1] came out at 18.4 min.

As for `CCCCCCCCCC[C@H](NC(C)=O)C(=O)N[C@@H](Cc1ccc(O)cc1)C(=O)NCC(=O)NCC(=O)N[C@@H](Cc1ccccc1)C(=O)N[C@@H](CC(C)C)C(N)=O` (Ac-[Gly(decyl)]YGGFL-NH2), the half-life in data set [1] was found to be 27 min.

For `CCCCCC[C@H](NC(=O)[C@H](CC(C)C)NC(=O)[C@H](Cc1ccccc1)NC(=O)CNC(=O)CNC(=O)[C@@H](N)Cc1ccc(O)cc1)C(N)=O` (H-YGGFL[Aoc(2)]-NH2), in data set [1], the half-life was found to be 5.4 min. The Papp in data set [2] turned out to be 0.00477 ×10⁻⁶ cm/s.

On to `CCCCCC[C@@H](N)C(=O)N[C@@H](Cc1ccc(O)cc1)C(=O)NCC(=O)NCC(=O)N[C@@H](Cc1ccccc1)C(=O)N[C@@H](CC(C)C)C(N)=O`, for which, in data set [8], the Stability entry was “Stable”.

For orientation: half-life means how long it takes for the measured level to halve. Broadly, the Papp is a coefficient for how fast a substance crosses the barrier.
